# ChEMBL document CHEMBL1158505, “Phenolics from Glycyrrhiza glabra roots and their PPAR-gamma ligand-binding activity” (Bioorg Med Chem, 2010)
# Activity calls are given as the source filed them. The calls are words filed in the database; no cut-off is given here.
# Target: T1, Peroxisome proliferator-activated receptor gamma (Homo sapiens) (UniProt P37231)
# T1 sequence (whole entry): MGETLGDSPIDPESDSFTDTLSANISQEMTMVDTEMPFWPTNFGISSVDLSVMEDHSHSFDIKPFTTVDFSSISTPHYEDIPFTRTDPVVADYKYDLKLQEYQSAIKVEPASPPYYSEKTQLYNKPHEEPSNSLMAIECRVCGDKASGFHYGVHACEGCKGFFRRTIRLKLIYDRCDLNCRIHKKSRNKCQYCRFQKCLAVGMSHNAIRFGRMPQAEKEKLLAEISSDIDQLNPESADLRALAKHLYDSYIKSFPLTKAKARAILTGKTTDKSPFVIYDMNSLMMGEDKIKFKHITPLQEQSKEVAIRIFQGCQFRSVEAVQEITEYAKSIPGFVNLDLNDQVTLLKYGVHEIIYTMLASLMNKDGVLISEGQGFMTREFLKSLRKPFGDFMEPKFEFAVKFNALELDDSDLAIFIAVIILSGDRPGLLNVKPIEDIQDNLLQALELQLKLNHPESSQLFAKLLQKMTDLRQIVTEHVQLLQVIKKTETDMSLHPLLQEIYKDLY
# Experiment: Binding affinity to human recombinant […] expressed in african green monkey CV1 cells coexpressing GAL4-luc reporter by microplate scintillation counter
# Type: cell-based
# Conditions: CV-1
# Summary of the method: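 GAL4-PPAR-γ chimera reporter assay in CV-1 monkey kidney cells seeded at 6 × 10³ cells/well in DMEM with 10% FBS and ascorbic acid, 37 °C, 5% CO2, 24 h. Cells transfected with pM-hPPAR-γ and p4×UASg-tk-luc, then 24 h later given DMEM with 10% charcoal-treated FBS plus sample (2 or 10 μg/mL; final DMSO 0.1%) for 24 h. Luciferase luminescence expressed relative to DMSO control; n = 4.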
row,Activity,Compound
1,Active,CC1(C)C=Cc2c(ccc(-c3coc4cc(O)ccc4c3=O)c2O)O1
2,Active,CC1(C)C=Cc2c(ccc3cc(-c4ccc(O)cc4O)c(=O)oc23)O1
3,Active,CC(C)=CCc1cc([C@@H]2CC(=O)c3ccc(O)c(CC=C(C)C)c3O2)ccc1O
4,Active,CC1(C)C=Cc2c(ccc3c2OC[C@H]2c4ccc(O)cc4O[C@@H]32)O1
5,Active,CC(C)=CCc1c(O)ccc([C@@H]2COc3c(ccc(O)c3CC=C(C)C)C2)c1O
6,Active,COc1ccc([C@@H]2COc3cc(O)ccc3C2)c(O)c1O
7,Active,CC(C)=CCc1cc([C@@H]2CC(=O)c3ccc4c(c3O2)C=CC(C)(C)O4)ccc1O
8,Active,COc1cc(O)ccc1/C=C/C(=O)c1ccc(O)cc1
9,Active,CC(C)=CCc1c(O)cc(O)c2c(=O)c(-c3ccc(O)c(O)c3)coc12
10,Active,CC1(C)C=Cc2c(ccc3c2OC[C@@H](c2cc(C=O)c(O)cc2O)C3)O1
11,Active,CC(C)=CCc1cc([C@H]2Oc3cc(O)ccc3C(=O)[C@@H]2O)ccc1O
12,Active,CC(C)=CCc1cc2c(=O)cc(-c3ccc(O)cc3)oc2cc1O
